Measurements published in paper PMC10370593 (Chemical Science, 2023).
Entries after “also recorded” stand apart in the source; their conditions may differ.

Columns and labels:
[1] = system: Erk1 gene; assay: Gene silencing by real-time PCR; type: cell-based, human; settings: mean ± SEM of three
[2] = system: Notch1 gene; assay: Gene silencing by real-time PCR; type: cell-based, human; settings: 72 h, MDA-MB-231, MR50 (1.25 μM lipopeptide, 25 nM Notch1 siRNA), RT-PCR, mean ± SEM of three
[3] = system: Erk2 gene; assay: Gene silencing by real-time PCR; type: cell-based, human; settings: 72 h, MDA-MB-231, MR50, RT-PCR, mean ± SEM of three
[4] = system: MDA-MB-231 cells; assay: Uptake studies by ApoTome microscopy; type: cell-based, human; settings: MR 50, 6 h incubation at 37 °C
[5] = system: MDA-MB-231 cells; assay: Cellular uptake by flow cytometry; type: cell-based, human; settings: DY-547 labelled siRNA, MR 50, 1 h incubation
Summary of the method: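 MDA-MB-231 cells were incubated 1 h with complexes of FAM-labelled lipopeptide (1.25 μM) and DY-547-labelled siRNA (25 nM), MR 50. Complexes were pre-formed by mixing and resting 30 min at room temperature. Uptake was read by flow cytometry in the FITC and PE channels, with single-label complexes used for compensation. Samples were run in duplicate; values are mean ± SEM of two replicates.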

[6] = system: Notch1 protein; assay: Immunostaining of Notch1 protein; type: cell-based, human; settings: MDA-MB-231, 72 h, MR50, TRITC signal versus untreated vehicle
Summary of the method: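 MDA-MB-231 cells were seeded at 14000 per well on etched coverslips and left overnight. They were then transfected with unlabelled lipopeptide (1.25 μM) complexed to Notch1-silencing siRNA (25 nM), MR 50, for 72 h. Untreated cells served as vehicle. Notch1 was detected by immunofluorescence.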

[7] = system: HUVEC; assay: Cellular uptake by flow cytometry; type: cell-based, human; settings: DY-547 labelled siRNA, MR 50, 1 h incubation, hard to transfect primary cells, two replicates
[8] = system: trypsin; assay: Protease stability of lipopeptides; type: in vitro ADME; settings: 0.1 μg trypsin, protocol of ref. 14
[9] = system: CD44 gene; assay: Relative gene expression in Notch1 silenced MDA-MB-231 by real-time PCR; type: cell-based, human; settings: MDA-MB-231, 72 h, RT-PCR; AB36_siRNA MR 50, metformin 200 μM; mean of n = 3
[10] = system: MMP-2 gene; assay: as above; type: cell-based, human; settings: MDA-MB-231, 72 h, RT-PCR; AB36_siRNA MR 50, metformin 200 μM; mean of n = 3
[11] = system: CD24 gene; assay: as above; type: cell-based, human; settings: MDA-MB-231, 72 h, RT-PCR; AB36_siRNA MR 50, metformin 200 μM; mean of n = 3
[12] = system: MDA-MB-231 cells; assay: MTT cytotoxicity for IC50 and combination index; type: cell-based; settings: Homo sapiens, MDA-MB-231, 72 h
Summary of the method: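 MTT viability assay in MDA-MB-231 cells at 72 h. The IC50 of the test compound came from a dose range analysed in CompuSyn. For the combination, five test compound doses (200–450 μM) were paired with a fixed dose of lipopeptide–Notch1 siRNA complex. Combination index was derived by the Chou–Talalay method. Data are mean ± SEM, n = 3.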

[13] = 48 h, MDA-MB-231, MR50 (1.25 μM lipopeptide, 25 nM Erk1/2 siRNA), RT-PCR

Compound | Knockdown percentage, Erk1 [1, 13] | Knockdown percentage, Erk1 ([1]; 72 h, MDA-MB-231, MR50, RT-PCR) | Knockdown percentage, Notch1 [2] | Knockdown percentage, Erk2 [3] | also measured
c[-Arg-^DHis-Arg-^DHis-Arg-Lys{Lys(linoleyl)2}-Arg-^DHis-Arg-^DHis-Arg-Glu-]-Lys(FAM)-NH2 (head to tail) [Peptide 6, reference compound] | 31.2 ± 2.2% | 78.1 ± 2.0% | 80.9 ± 1.6% | 71.6 ± 9.4% | 
FAM-γAbu-Arg- C^α-Octylgly -Arg-Sar-Arg-Gly-Arg- Lys-N^ε(D-alpha-Tocopherol succinyl)-Arg-Sar-Arg-NH2 [AB18] | 62.6 ± 12.5% | 89.1 ± 6.3% | 90.8 ± 3.06% | 85.9 ± 16.7% | cytosolic distribution of siRNA compared with HiPerFect [4]: higher levels of cytosolic distribution of siRNA; siRNA internalization (ranking among designed lipopeptides) [5]: highest siRNA internalization; also recorded: highest level of siRNA; siRNA internalization relative to HiPerFect_siRNA ([5]; two replicates): 1.79 times
PEG9-Arg- C^α-Octylgly -Arg-Sar-Arg-Gly-Arg-Lys- N^ε(D-alpha-Tocopherol succinyl)-Arg-Sar-Arg-NH2 [AB36] |  |  |  |  | Notch1 protein expression by immunofluorescence [6]: significantly lowered; cellular internalization of siRNA relative to HiPerFect [7]: 1.53 times; time at which degradation by trypsin starts [8]: 1 to 3 h; time at which lipopeptide is completely degraded by trypsin [8]: 6 h
FAM-^γAbu-Arg- Lys-N^ε(stearyl)-Arg-Sar-Arg-Gpn-Arg- Lys-N^ε(stearyl)-Arg-Sar-Arg-NH2 [AB32] | 51.6 ± 7.4% | 70.6 ± 2.3% | 73.1 ± 2.8% | 60.3 ± 3.2% | 
CN(C)C(=N)N=C(N)N [metformin] |  |  |  |  | relative expression of the CD44 gene [9]: did not show any changes; relative expression of the MMP-2 gene [10]: did not show any changes; relative expression of the CD24 gene [11]: did not show any changes; IC50 [12]: 374 µM
FAM-γAbu-Arg-C^α-Octylgly-Arg-Sar-Arg-Gly-Arg-Lys-N^ε(1-Adamantyl)-Arg-Sar-Arg-NH2 [AB29] | 52.6 ± 10.2% | 58.8 ± 10.9% | 50.5 ± 7.7% | 59.8 ± 7.2% | siRNA internalization (ranking among designed lipopeptides) [5]: much lower efficiency; also recorded: lowest amount of siRNA
FAM-γAbu-Arg- Lys-N^ε(1-Pyrenebutyryl)-Arg-Sar-Arg-Gly-Arg- Lys-N^ε(1-Pyrenebutyryl)-Arg-Sar-Arg-NH2 [AB17] | 67.9 ± 7.6% | 85.9 ± 8.8% | 82.5 ± 5.6% | 75.8 ± 5.1% | 
